Compound activity (PubChem)
hERG rescue – hERG rescue from dofetilide block, primary screen, cell-based, CHO-hERG, FluxOR thallium flux, dofetilide IC70; dofetilide IC70 present; activation (rescue from dofetilide block), less the hit threshold, % at 10 µM; AID 1511, 2009; actives 0.51% (n = 310,000);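 active means activation above the mean of controls blocked by dofetilide plus 5 SD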;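 further: thallium influx through hERG after potassium depolarization seen as dye fluorescence rise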
KCNQ1 inh – inhibitors of human KCNQ1 channel, primary screen, cell-based, thallium flux, high-throughput | B-score at 10 µM | AID 2642, 2010 | CHO-K1 KCNQ1, FluxOR thallium flux fluorescence; active compounds read high | actives 1.3% (n = 310,000);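 active means compounds whose thallium flux B-score, printed positive for inhibition, exceeds three library SD while starting fluorescence stays within three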;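 further: channel opened by potassium depolarization with thallium stimulus after 20 min compound exposure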
KCNQ1 act – potentiators or activators of KCNQ1 channel, primary screen, cell-based, thallium flux, high-throughput; Potassium voltage-gated channel subfamily KQT member 1 (Homo sapiens), P51787; CHO-K1 KCNQ1, thallium flux FluxOR fluorescence; active compounds read high; B-score at 10 µM; actives 0.35% (n = 310,000);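 active means fluorescence ratio B-score, a plate-corrected score, at least three library SD, with initial intensity B-score within 5 SD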
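Material: CHO-K1 cells stably expressing KCNQ1. Medium: assay buffer for compound exposure, DMSO matched across wells. Reagent: K+/Tl+ depolarizing stimulus. Compound dosing: single-concentration screen. Times: 37 °C overnight plating, 90-min dark dye load, 20-min compound pretreatment. Technique: FluxOR Tl+ flux fluorescence.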
KCNK3 block – human KCNK3 channel inhibitors, primary screen, CHO cells, FluxOR thallium flux, B-score. B-score at 10 µM. actives 0.84% (n = 340,000). Potassium channel subfamily K member 3 (Homo sapiens), O14649. FluxOR fluorescence; active compounds read low;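 active means B-score under library mean minus 4 SD, starting fluorescence ratio at most library mean plus 5 SD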;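 further: more negative B-score means stronger inhibition of thallium flux through KCNK3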
KCNK9 inh – KCNK9 potassium channel inhibitors, primary screen, HEK293 cells, thallium flux; FluxOR thallium flux fluorescence; active compounds read low; B-score at 10 µM; actives 1.2% (n = 310,000); AID 488922, 2010;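 active means ratio B-score over 3 SD below the library mean, with starting fluorescence within 5 SD of its mean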;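 further: negative B-score means less thallium flux so channel inhibition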
KCNQ1 inh valid – KCNQ1 potassium channel inhibitors, confirmation, cell-based, Tl flux, duplicate; inhibition, % at 10 µM; KCNQ1 cell line, FluxOR thallium flux fluorescence; shares compounds with KCNQ1 inh; actives 93% (n = 1,600);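 active means primary screen active, with duplicate mean exceeding buffer control mean plus 3 SD of buffer wells, cut at about 28% in these data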
CHO Tl flux – thallium flux effects in parental CHO cells, counter-screen for KCNQ1 inhibitor project, cell-based, Tl flux | shares compounds with KCNQ1 inh | parental CHO-K1, FluxOR thallium flux fluorescence ratio; active compounds read low; zero means no signal rise above baseline | fluorescence ratio (Tl flux) at 10 µM | actives 21% (n = 1,600) | AID 588366, 2011;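 active means mean of duplicate thallium-flux fluorescence ratios in parental host cells more than 5 SD below the buffer control mean, cut at about 0.38 in these data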;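 further: ratio is peak minus minimum fluorescence divided by baseline fluorescence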
KCNQ1 ephys val – KCNQ1 channel inhibitors, confirmation, orthogonal assay, cell-based, automated electrophysiology | actives 20% (n = 490) | shares compounds with KCNQ1 inh | KCNQ1-CHO cells, automated patch clamp current | calls only at 10 µM;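 active means KCNQ1 current drop exceeding 3 SD of negative control wells, seen in both duplicate runs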;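 further: steady state current during a 2 s step from -80 to +40 mV; negative values mean current inhibition and positive values mean potentiation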
KCNQ2 inh – KCNQ2 channel inhibition, selectivity assay for KCNQ1 inhibitor project, cell-based. shares compounds with KCNQ1 inh. KCNQ2 cells, FluxOR thallium flux fluorescence. inhibition, % at 10 µM. actives 71% (n = 1,600);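 active means mean percent inhibition of the KCNQ2 thallium signal more than 5 SD above the buffer-only control wells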;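 further: KCNQ2 expressed in CHO cells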
KCNQ1-KCNE1 inh – KCNQ1/KCNE1 channel inhibition, selectivity assay for KCNQ1 inhibitor project, CHO-K1 cells, thallium flux, FluxOR; FluxOR thallium flux fluorescence; shares compounds with KCNQ1 inh; actives 77% (n = 1,600); AID 652147, 2013; inhibition, % at 10 µM;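 active means mean percent inhibition of duplicate wells above the buffer-only control mean plus 3 SD of those controls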
Target sequence (P51787 whole entry, looked up): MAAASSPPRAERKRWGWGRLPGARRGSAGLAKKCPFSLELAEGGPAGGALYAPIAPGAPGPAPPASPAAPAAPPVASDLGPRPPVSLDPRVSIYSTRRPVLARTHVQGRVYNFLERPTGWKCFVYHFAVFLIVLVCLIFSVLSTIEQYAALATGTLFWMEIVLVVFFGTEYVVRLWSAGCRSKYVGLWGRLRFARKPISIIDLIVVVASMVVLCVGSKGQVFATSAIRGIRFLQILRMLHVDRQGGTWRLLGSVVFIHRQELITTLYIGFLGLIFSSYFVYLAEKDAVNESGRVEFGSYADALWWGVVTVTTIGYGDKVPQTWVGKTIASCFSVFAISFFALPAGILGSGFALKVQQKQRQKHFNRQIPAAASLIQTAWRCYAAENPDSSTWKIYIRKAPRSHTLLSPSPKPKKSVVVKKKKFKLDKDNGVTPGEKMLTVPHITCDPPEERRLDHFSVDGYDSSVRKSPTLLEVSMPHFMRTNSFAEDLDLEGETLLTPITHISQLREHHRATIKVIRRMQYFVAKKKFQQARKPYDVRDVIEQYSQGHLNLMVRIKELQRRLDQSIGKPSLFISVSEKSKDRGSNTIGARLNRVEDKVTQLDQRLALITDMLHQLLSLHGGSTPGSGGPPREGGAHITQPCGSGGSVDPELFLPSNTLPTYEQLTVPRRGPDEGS
Large screens that a line does not name were inactive (follow-up assays come after a bar, where shown). Sampled rows, rich in hits. Any-hit rate of the full collection: about 3.1%.

CCN(CC)C(=O)C1c2ccccc2Oc2ccccc21	KCNQ1 inh 16 | KCNQ1 inh valid inactive | CHO Tl flux inactive | KCNQ2 inh 77.3% | KCNQ1-KCNE1 inh 71.0%
Cc1ccc(-n2cc(-c3ccccc3)c3c(N4CCOCC4)ncnc32)cc1	KCNQ1 inh 12 | KCNQ1 inh valid 94.5 | CHO Tl flux inactive | KCNQ1 ephys val inactive | KCNQ2 inh 106.7% | KCNQ1-KCNE1 inh 134.0%
CCN(CC)C(=O)CSc1ncnc2c1nnn2-c1ccc(OC)cc1	none
COc1ccc(Cl)cc1NC(=O)Cc1c(F)cccc1Cl	none
Cc1cc(S(=O)(=O)N2CCN(c3ccccc3C)CC2)ccc1F	KCNQ1 inh 11, KCNK3 block -9.82 | KCNQ1 inh valid 168.5 | CHO Tl flux 0.346 | KCNQ2 inh inactive | KCNQ1-KCNE1 inh inactive
O=C(c1ccc(Cl)cc1)N1CCN(S(=O)(=O)/C=C/c2ccccc2)CC1	none (no result: hERG rescue, KCNQ1 inh, KCNQ1 act, KCNK9 inh)
O=C(CC(=O)Nc1cccc(Cl)c1Cl)Nc1cccc(Cl)c1Cl	none
CCOC(=O)C1=C(C)N(C)C(C)=C(C(=O)OCC)C1c1ccc(C(=O)OC)cc1	KCNQ1 inh 6 | KCNQ1 inh valid 105.5 | CHO Tl flux 0.303 | KCNQ2 inh 114.7% | KCNQ1-KCNE1 inh 151.0%
CCn1nc(C)c(CNC(=O)C2CCC(=O)N(CCc3ccc(Cl)cc3)C2)c1C (centres undefined)	none
CCOc1cc2c3c(c1)C1(Nc4ccccc4S1)C(=O)N3C(C)(C)CC2C (centres undefined)	KCNQ1 inh 8 | KCNQ1 inh valid 95.5 | CHO Tl flux inactive | KCNQ1 ephys val inactive | KCNQ2 inh inactive | KCNQ1-KCNE1 inh 77.0%
CCN1C(=O)CC(N2CCC(c3nc4ccccc4[nH]3)CC2)C1=O (centres undefined)	KCNQ1 inh 6 | KCNQ1 inh valid 31.5 | CHO Tl flux inactive | KCNQ2 inh inactive | KCNQ1-KCNE1 inh 73.0%
CC(C)CNC(=S)NC(=O)c1ccc([N+](=O)[O-])cc1	none
Cc1cc(/C=N/NC(=O)COc2cccc3cccnc23)c(C)n1-c1ccc(O)cc1	none
CC(C)(C)OC(=O)NCCc1nnc(SCC(N)=O)o1	none
CN(C(=O)Nc1cccc(C(F)(F)F)c1)C1CCCCC1	none
O=S(=O)(c1ccccc1)N1CCN(Cc2c(O)ccc3ccccc23)CC1	none (no result: hERG rescue, KCNQ1 inh, KCNQ1 act, KCNK9 inh)
CCOC(=O)C1CCN(c2ncnc3c2[nH]c2cccc(OC)c23)CC1	none
Cc1cc(OCc2cc(C(=O)N3CCC(Oc4cccnc4)CC3)no2)cc(C)c1Cl	KCNQ1 inh 13 | KCNQ1 inh valid 148.5 | CHO Tl flux 0.373 | KCNQ2 inh 124.0% | KCNQ1-KCNE1 inh active
O=C(NCc1ccco1)C12CC3CC(CC(C3)C1)C2	none
c1cncc(CNc2ncnc3sc4c(c23)CCCC4)c1	none
CCOC(=O)CSC1=C(C#N)C(c2ccco2)C(C(=O)Nc2cccc(C(F)(F)F)c2)=C(C)N1 (centres undefined)	KCNQ1 inh 8 | KCNQ1 inh valid 145.0 | CHO Tl flux inactive | KCNQ1 ephys val inactive | KCNQ2 inh 124.7% | KCNQ1-KCNE1 inh active
COc1ccccc1-c1ccc(SCc2cccc(C)c2)nn1	KCNQ1 inh 11 | KCNQ1 inh valid inactive | CHO Tl flux inactive | KCNQ2 inh 60.0% | KCNQ1-KCNE1 inh inactive
O=C(Nc1cccc(Cl)c1)Nc1ccc(Br)cc1F	KCNQ1 inh 9 | KCNQ1 inh valid 52.0 | CHO Tl flux inactive | KCNQ2 inh inactive | KCNQ1-KCNE1 inh inactive
COc1ccc(Nc2nc(-c3cccs3)nc3ccccc23)c(OC)c1	KCNQ1 inh 8 | KCNQ1 inh valid 132.5 | CHO Tl flux 0.326 | KCNQ2 inh 131.3% | KCNQ1-KCNE1 inh active
O/C=c1\ccc2cccc3nc(C(F)(F)F)nc1c23	KCNQ1 inh 19, KCNK9 inh -7.6 | KCNQ1 inh valid 139.5 | CHO Tl flux 0.311 | KCNQ2 inh inactive | KCNQ1-KCNE1 inh inactive
CCN(c1ccccc1)S(=O)(=O)c1csc(C(N)=O)c1	none
CS(=O)(=O)c1ncc(Cl)c(C(=O)Nc2ccc(OC(F)F)cc2)n1	KCNQ1 inh 6 | KCNQ1 inh valid 74.0 | CHO Tl flux 0.342 | KCNQ2 inh inactive | KCNQ1-KCNE1 inh 118.0%
CSc1ccc(C(=O)C2CCCN(C(=O)c3csc(C(C)=O)c3)C2)cc1 (centres undefined)	none
CCN(CC)c1nc(-c2ccccc2)ncc1S(=O)(=O)c1ccc(C)cc1	KCNQ1 inh 6 | KCNQ1 inh valid 83.5 | CHO Tl flux inactive | KCNQ2 inh 80.3% | KCNQ1-KCNE1 inh 130.5%
COC(=O)CCS(=O)(=O)c1nc(-c2ccccc2)cc(C(F)(F)F)n1	KCNQ1 inh 8 | KCNQ1 inh valid 26.5 | CHO Tl flux inactive | KCNQ2 inh 80.3% | KCNQ1-KCNE1 inh 61.5%
CCN(CC)CCCCNc1ncc2cc(-c3cc(OC)cc(OC)c3)c(NC(=O)NC(C)(C)C)nc2n1	none
CC1CCCN(S(=O)(=O)c2ccc3[nH]c4c(c3c2)CCCC4)C1 (centres undefined)	KCNQ1 inh 12 | KCNQ1 inh valid 104 | CHO Tl flux inactive | KCNQ1 ephys val inactive | KCNQ2 inh 99% | KCNQ1-KCNE1 inh 130%
CC(C)(C)c1ccc(CNC(=O)c2ccc3c(c2)NC(=O)CO3)cc1	none
COc1ccccc1CC(Cc1nc2ccccc2[nH]1)c1nc2ccccc2[nH]1 (centres undefined)	KCNQ1 inh 8 | KCNQ1 inh valid 47.0 | CHO Tl flux inactive | KCNQ2 inh 68.7% | KCNQ1-KCNE1 inh 46.5%
COCC(=O)OC1CCn2c1nc1c2C(=O)C(C)=C(NC(C)=O)C1=O (centres undefined)	none (no result: hERG rescue, KCNQ1 inh, KCNQ1 act, KCNK9 inh)
COc1ccc(NC(=O)C2CCC(C(C)(C)C)CC2)cc1S(=O)(=O)N1CCOCC1 (centres undefined)	none (no result: hERG rescue, KCNQ1 inh, KCNQ1 act, KCNK9 inh)
